Measured values taken from ChEMBL document CHEMBL4014315 (J Med Chem, 2017).
Activity calls are given as the source filed them. The rule behind the calls is not given here.

Assays:
[1] = target: T1, Broad substrate specificity ATP-binding cassette transporter ABCG2 (Homo sapiens, UniProt Q9UNQ0); test: Inhibition of recombinant human GFP-fused ABCG2 expressed in MDCK2 cells assessed as reduction in Hoechst 33342 efflux preincubated for 30 mins followed by Hoechst 33342 addition measured immediately at 60 sec time interval for 120 mins by fluorescence assay; format: cell-based
T1 sequence (Q9UNQ0 whole entry): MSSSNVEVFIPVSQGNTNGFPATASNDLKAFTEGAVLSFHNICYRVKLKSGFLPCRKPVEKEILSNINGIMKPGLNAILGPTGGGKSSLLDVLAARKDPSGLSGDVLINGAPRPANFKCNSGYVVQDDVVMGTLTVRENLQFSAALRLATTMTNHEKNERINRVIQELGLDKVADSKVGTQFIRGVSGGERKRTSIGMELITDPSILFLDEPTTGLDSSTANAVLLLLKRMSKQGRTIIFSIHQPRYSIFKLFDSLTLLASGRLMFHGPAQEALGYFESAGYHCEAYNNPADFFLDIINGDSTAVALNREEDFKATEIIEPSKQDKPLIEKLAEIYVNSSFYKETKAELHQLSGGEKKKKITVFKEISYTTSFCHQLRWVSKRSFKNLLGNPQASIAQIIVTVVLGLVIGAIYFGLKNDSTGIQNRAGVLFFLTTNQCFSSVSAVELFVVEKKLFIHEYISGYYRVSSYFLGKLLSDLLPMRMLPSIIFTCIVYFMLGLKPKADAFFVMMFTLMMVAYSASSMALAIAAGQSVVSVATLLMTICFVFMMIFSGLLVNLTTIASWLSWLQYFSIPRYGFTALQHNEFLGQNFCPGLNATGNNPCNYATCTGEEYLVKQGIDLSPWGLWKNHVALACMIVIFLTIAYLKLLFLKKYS
Method in brief: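 Hoechst 33342 accumulation assay: the dye is an ABCG2 substrate whose fluorescence rises when bound to DNA or embedded in membrane. Intracellular accumulation serves as the read-out of transporter inhibition.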

ABCG2 [2] = target: T2, ABCG2 (Homo sapiens, UniProt Q9UNQ0); test: Inhibition of recombinant human GFP-fused ABCG2 expressed in MDCK2 cells assessed as reduction in Hoechst 33342 efflux at […] preincubated for 30 mins followed by Hoechst 33342 addition measured immediately at 60 sec time interval for 120 mins by fluorescence assay relative to Ko143; format: cell-based; conditions: MDCK2 cells expressing recombinant GFP-fused human ABCG2, probe Hoechst 33342, read-out: Imax
T2 sequence (Q9UNQ0 whole entry): T1 sequence (Q9UNQ0 whole entry)

[3] = target: ATP-dependent translocase ABCB1 (Homo sapiens, UniProt P08183); test: Inhibition of ABCB1 in human A2780adr cells assessed as reduction in calcein AM levels preincubated for 30 mins followed by calcein AM addition measured immediately at 60 sec time interval for 60 mins by fluorescence assay; format: cell-based
Sequence of ATP-dependent translocase ABCB1 (P08183 whole entry): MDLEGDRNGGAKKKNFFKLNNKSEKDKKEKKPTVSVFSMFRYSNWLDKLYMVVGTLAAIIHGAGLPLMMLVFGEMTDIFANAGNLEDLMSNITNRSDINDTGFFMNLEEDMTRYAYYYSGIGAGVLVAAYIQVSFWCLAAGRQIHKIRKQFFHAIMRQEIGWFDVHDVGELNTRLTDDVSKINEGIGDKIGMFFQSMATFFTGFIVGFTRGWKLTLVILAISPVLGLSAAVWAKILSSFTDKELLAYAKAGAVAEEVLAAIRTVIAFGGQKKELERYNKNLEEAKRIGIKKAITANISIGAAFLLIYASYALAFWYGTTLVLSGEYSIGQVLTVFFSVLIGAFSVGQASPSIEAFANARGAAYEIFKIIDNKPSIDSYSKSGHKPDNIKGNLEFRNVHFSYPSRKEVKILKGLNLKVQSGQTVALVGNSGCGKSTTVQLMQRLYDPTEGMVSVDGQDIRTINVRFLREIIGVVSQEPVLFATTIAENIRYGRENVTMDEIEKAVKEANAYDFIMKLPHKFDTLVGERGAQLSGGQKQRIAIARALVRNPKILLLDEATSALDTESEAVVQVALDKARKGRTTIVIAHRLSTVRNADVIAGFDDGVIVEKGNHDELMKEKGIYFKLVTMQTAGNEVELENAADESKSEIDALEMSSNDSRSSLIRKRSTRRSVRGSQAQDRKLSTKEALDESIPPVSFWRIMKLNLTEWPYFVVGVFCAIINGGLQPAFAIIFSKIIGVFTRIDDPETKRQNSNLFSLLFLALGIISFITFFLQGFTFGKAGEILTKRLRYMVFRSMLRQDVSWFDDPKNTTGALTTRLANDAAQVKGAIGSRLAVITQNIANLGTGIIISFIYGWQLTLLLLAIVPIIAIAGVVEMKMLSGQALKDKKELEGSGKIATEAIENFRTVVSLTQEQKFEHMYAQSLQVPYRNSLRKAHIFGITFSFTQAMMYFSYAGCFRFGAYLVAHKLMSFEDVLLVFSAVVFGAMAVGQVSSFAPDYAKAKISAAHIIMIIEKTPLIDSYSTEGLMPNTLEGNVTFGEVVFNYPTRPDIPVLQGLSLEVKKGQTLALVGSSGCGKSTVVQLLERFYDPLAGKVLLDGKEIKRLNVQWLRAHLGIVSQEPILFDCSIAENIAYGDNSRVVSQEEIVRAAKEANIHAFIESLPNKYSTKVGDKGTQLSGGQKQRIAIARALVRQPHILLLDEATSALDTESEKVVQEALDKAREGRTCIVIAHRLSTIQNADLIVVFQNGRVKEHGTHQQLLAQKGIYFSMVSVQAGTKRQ
Method in brief: (§1)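 Calcein AM assay in A2780adr cells (ABCB1 overexpressing) and H69AR cells (ABCC1 overexpressing). Compounds were screened at 10 µM, with inhibition relative to cyclosporine A as the total-inhibition control.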

ABCB1 = ABCB1 (Homo sapiens, UniProt P08183); test: Inhibition of ABCB1 in human A2780adr cells assessed as reduction in calcein AM levels at 10 uM preincubated for 30 mins followed by calcein AM addition measured immediately at 60 sec time interval for 60 mins by fluorescence assay relative to Cyclosporine A; format: cell-based; conditions: probe calcein AM; method in brief: as §1
Sequence of ABCB1 (P08183 whole entry): as above

[4] = target: T1, Broad substrate specificity ATP-binding cassette transporter ABCG2; test: Activation of ABCG2 (unknown origin) ATPase activity expressed in baculovirus infected high five cell membranes by ascorbic acid/ammonia molybdate reaction-based colorimetric analysis; conditions: read-out: EC50
Method in brief: (§2)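 Colorimetric ATPase assay of ABCG2 membranes; activity expressed relative to control. Where data were biphasic, a combined increasing plus decreasing logistic equation with the Hill coefficient fixed at one was fitted, giving an activating and an inactivating K.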

ABCG2 [5] = target: T2, ABCG2; test: Activation of ABCG2 (unknown origin) ATPase activity expressed in baculovirus infected high five cell membranes assessed as protein Vmax by ascorbic acid/ammonia molybdate reaction-based colorimetric analysis relative to basal control; conditions: read-out: Vmax; method in brief: as §2
[6] = Cytotoxicity against ABCG2 over-expressing MDCK2 cells assessed as cell growth inhibition after 72 hrs by MTT assay; format: ADME, cell-based, Canis lupus familiaris, MDCK-II; conditions: dog
[7] = Cytotoxicity against MDCK2 cells assessed as cell growth inhibition after 72 hrs by MTT assay; format: cell-based, Canis lupus familiaris, MDCK-II; conditions: dog
[8] = Therapeutic index, ratio of GI50 for ABCG2 over-expressing MDCK2 cells to IC50 for recombinant human GFP-fused ABCG2 expressed in MDCK2 cells; format: cell-based
[9] = target: T1, Broad substrate specificity ATP-binding cassette transporter ABCG2; test: Inhibition of human GFP-fused ABCG2 expressed in MDCK2 cells assessed as potentiation of SN-38 induced cytotoxicity by measuring cell viability at 1 uM after 72 hrs by MTT assay; format: cell-based
Method in brief: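 Reversal MTT assay in ABCG2-overexpressing MDCK II cells: SN-38 dilutions were combined with different modulator concentrations. Parental MDCK II cells defined total inhibition, and overexpressing cells without modulator defined no inhibition. GI50 values were plotted against log modulator concentration to derive IC50.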

MDCK-II [10] = test: Cytotoxicity against ABCG2 over-expressing MDCK2 cells assessed as effect on cell proliferation at low concentration after 72 hrs in absence of DMSO and presence of 1% methanol by MTT assay; format: ADME, cell-based, Canis lupus familiaris; conditions: dog
Method in brief: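 Modified MTT viability assay in ABCG2-overexpressing MDCK II cells, run without DMSO and with a constant 1% methanol.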

MDCK-II [11] = test: Potentiation of SN-38 induced cytotoxicity against MDCK2 cells at 0.01 to 5 uM after 72 hrs by MTT assay; format: functional, cell-based; conditions: Canis lupus familiaris
Method in brief: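 Parental MDCK II cells were given SN-38 dilutions combined with different modulator concentrations, with viability read by MTT.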

ABCC1 = ABCC1 (Homo sapiens, UniProt P33527); test: Inhibition of ABCC1 in human H69AR cells assessed as reduction in calcein AM levels at 10 uM preincubated for 30 mins followed by calcein AM addition measured immediately at 60 sec time interval for 60 mins by fluorescence assay relative to Cyclosporine A; format: cell-based; conditions: probe calcein AM; method in brief: as §1
Sequence of ABCC1 (P33527 whole entry): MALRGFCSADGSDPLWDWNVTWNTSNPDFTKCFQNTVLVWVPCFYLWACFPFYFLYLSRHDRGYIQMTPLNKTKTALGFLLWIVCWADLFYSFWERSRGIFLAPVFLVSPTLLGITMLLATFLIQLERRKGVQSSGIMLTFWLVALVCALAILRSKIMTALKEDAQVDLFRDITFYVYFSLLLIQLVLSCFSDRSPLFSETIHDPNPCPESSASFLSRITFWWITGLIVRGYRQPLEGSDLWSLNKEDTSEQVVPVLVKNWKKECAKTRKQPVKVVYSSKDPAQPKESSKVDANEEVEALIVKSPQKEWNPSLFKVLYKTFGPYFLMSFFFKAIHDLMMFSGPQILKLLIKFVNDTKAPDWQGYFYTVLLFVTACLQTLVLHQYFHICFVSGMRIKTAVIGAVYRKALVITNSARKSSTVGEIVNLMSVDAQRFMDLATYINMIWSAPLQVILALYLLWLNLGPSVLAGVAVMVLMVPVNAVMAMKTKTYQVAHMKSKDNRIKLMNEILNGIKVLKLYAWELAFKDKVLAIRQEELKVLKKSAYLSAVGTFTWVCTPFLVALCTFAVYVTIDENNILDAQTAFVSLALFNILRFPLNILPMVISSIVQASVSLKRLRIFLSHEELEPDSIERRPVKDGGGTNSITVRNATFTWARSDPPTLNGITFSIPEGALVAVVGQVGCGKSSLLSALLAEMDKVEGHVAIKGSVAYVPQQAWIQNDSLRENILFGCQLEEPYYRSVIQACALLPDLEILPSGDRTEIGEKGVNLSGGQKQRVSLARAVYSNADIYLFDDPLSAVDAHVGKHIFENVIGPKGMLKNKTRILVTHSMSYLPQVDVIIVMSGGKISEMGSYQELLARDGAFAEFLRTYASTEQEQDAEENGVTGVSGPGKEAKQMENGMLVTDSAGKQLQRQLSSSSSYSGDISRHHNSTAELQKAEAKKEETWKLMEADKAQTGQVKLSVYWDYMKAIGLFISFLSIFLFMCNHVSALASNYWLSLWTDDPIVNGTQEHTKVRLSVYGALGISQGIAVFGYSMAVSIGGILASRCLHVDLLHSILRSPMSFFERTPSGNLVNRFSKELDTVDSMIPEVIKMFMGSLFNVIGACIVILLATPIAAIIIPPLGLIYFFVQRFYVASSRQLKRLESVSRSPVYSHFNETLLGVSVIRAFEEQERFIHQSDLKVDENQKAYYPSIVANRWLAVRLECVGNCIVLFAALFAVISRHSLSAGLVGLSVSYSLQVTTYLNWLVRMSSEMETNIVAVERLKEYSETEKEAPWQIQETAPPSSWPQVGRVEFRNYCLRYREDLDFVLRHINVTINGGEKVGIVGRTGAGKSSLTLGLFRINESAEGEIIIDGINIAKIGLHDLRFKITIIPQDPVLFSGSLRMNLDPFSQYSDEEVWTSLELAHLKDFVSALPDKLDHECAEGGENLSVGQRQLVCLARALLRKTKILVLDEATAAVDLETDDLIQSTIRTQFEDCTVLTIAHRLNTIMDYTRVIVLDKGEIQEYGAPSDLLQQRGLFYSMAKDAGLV

[12] = target: T1, Broad substrate specificity ATP-binding cassette transporter ABCG2; test: Inhibition of ABCG2 (unknown origin) ATPase activity expressed in baculovirus infected high five cell membranes by ascorbic acid/ammonia molybdate reaction-based colorimetric analysis; method in brief: as §2
[13] = target: T1, Broad substrate specificity ATP-binding cassette transporter ABCG2; test: Competitive inhibition of recombinant human GFP-fused ABCG2 expressed in MDCK2 cells up to 5620 nM preincubated for 30 mins followed by varying levels of Hoechst 33342 addition measured immediately at 60 sec time interval for 120 mins by Lineweaver-Burk plot analysis; format: cell-based; conditions: 2 h
Method in brief: (§3)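 Kinetics were run with Hoechst 33342 as the fluorescent ABCG2 substrate at varying levels, combined with several modulator concentrations. Data were analysed by double-reciprocal Lineweaver-Burk, half-reciprocal Hanes-Woolf and Cornish-Bowden direct linear plots. Changes in Vmax and KM with modulator concentration defined the mode: competitive, non-competitive or mixed type.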

[14] = target: T1, Broad substrate specificity ATP-binding cassette transporter ABCG2; test: Competitive inhibition of recombinant human GFP-fused ABCG2 expressed in MDCK2 cells up to 5620 nM preincubated for 30 mins followed by varying levels of Hoechst 33342 addition measured immediately at 60 sec time interval for 120 mins by Hanes-Woolf plot analysis; format: cell-based; conditions: 2 h; method in brief: as §3
[15] = target: T1, Broad substrate specificity ATP-binding cassette transporter ABCG2; test: Competitive inhibition of recombinant human GFP-fused ABCG2 expressed in MDCK2 cells up to 1000 nM preincubated for 30 mins followed by varying levels of Hoechst 33342 addition measured immediately at 60 sec time interval for 120 mins by Cornish-Bowden plot analysis; format: cell-based; conditions: 2 h; method in brief: as §3
[16] = target: T1, Broad substrate specificity ATP-binding cassette transporter ABCG2; test: Ratio of IC50 for inhibition of human GFP-fused ABCG2 expressed in MDCK2 cells to EC50 for inhibition of human GFP-fused ABCG2 expressed in MDCK2 cells assessed as potentiation of SN-38 induced cytotoxicity by measuring cell viability; format: cell-based
[17] = target: T1, Broad substrate specificity ATP-binding cassette transporter ABCG2; test: Non-competitive inhibition of recombinant human GFP-fused ABCG2 expressed in MDCK2 cells up to 100 nM preincubated for 30 mins followed by varying levels of Hoechst 33342 addition measured immediately at 60 sec time interval for 120 mins by Lineweaver-Burk plot analysis; format: cell-based; conditions: 2 h; method in brief: as §3
[18] = target: T1, Broad substrate specificity ATP-binding cassette transporter ABCG2; test: Non-competitive inhibition of recombinant human GFP-fused ABCG2 expressed in MDCK2 cells up to 100 nM preincubated for 30 mins followed by varying levels of Hoechst 33342 addition measured immediately at 60 sec time interval for 120 mins by Hanes-Woolf plot analysis; format: cell-based; conditions: 2 h; method in brief: as §3
[19] = target: T1, Broad substrate specificity ATP-binding cassette transporter ABCG2; test: Non-competitive inhibition of recombinant human GFP-fused ABCG2 expressed in MDCK2 cells up to 100 nM preincubated for 30 mins followed by varying levels of Hoechst 33342 addition measured immediately at 60 sec time interval for 120 mins by Cornish-Bowden plot analysis; format: cell-based; conditions: 2 h; method in brief: as §3

SMILES	IC50 [1] [nM]	Emax at 2 h (ABCG2 [2]) [%]	IC50 [3] [nM]	inhibition at 1 h, 10 µM (ABCB1) [%]	EC50 [4] [nM]	Emax (ABCG2 [5]) [%]	GI50 at 72 h [6] [nM]	GI50 at 72 h [7] [nM]	TI [8]	Activity (MDCK-II [10])	other results
COc1ccc(Nc2nc(-c3ccncc3)nc3ccccc23)cc1OC	545	80 to 110	2080	> 25	10	150					
N#Cc1cccc(Nc2nc(-c3cccnc3)nc3ccccc23)c1	108	80 to 110			350	151	75300	90700	697	Non-Toxic	inhibition (INH) [9]: Active; Activity (MDCK-II [11]): inactive
Cc1cc(Nc2ccc(O)c([N+](=O)[O-])c2)nc(-c2ccccc2)n1	98.8	80 to 110			1800	154	49000	57500	496	Non-Toxic	inhibition at 1 h, 10 µM (ABCC1): 25%; inhibition (INH) [9]: Active; Activity (MDCK-II [11]): inactive
FC(F)(F)c1ccc(Nc2nc(-c3ccncc3)nc3ccccc23)cc1	488	80 to 110				152	117000	166000	240		Ki [12]: 27000 nM
COc1ccc(Nc2nc(-c3ccncc3)nc3ccccc23)cc1	742	80 to 110			70	137					inhibition at 1 h, 10 µM (ABCC1): 25%
COc1ccc(Nc2nc(-c3ccncc3)nc3ccccc23)cc1C(F)(F)F	146	80 to 110	2780	> 25			2880	2460	19.7		
COc1cccc(Nc2nc(-c3ccncc3)nc3ccccc23)c1	558	80 to 110	5430	> 25	42	132					inhibition (INH) [13]: Active; inhibition (INH) [14]: Active; inhibition (INH) [15]: Active
CC(C)(C)OC(=O)c1cccc(Nc2nc(-c3ccncc3)nc3ccccc23)c1	299	80 to 110	334	> 25	1540	40					
COc1cccc(Nc2nc(-c3cccnc3)nc3ccccc23)c1	1020	80 to 110	4780	> 25	50	137					
O=[N+]([O-])c1ccc(Nc2nc(-c3cccnc3)nc3ccccc23)cc1	64.1	80 to 110			9	164	73300	74100		Non-Toxic	inhibition (INH) [9]: Active; Ratio IC50/EC50 [16]: 3; inhibition (INH) [17]: Active; inhibition (INH) [18]: Active; inhibition (INH) [19]: Active; Activity (MDCK-II [11]): inactive
N#Cc1cccc(Nc2nc(-c3ccncc3)nc3ccccc23)c1	134	80 to 110			16	178	88100	112000	657	Non-Toxic	
COc1ccc(Nc2nc(-c3ccccn3)nc3ccccc23)cc1OC	1060	80 to 110	6300	> 25	79	152					
